In brackets after ≈: the same amount, converted by molar mass.
Legend:
Escherichia coli = test: Antimicrobial activity against Escherichia coli ATCC 25922 after 20 to 24 hrs; format: functional
Procedure, shortened: (§1)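 Broth microdilution in duplicate; compound in 2.5% DMSO in water, overnight culture added to a final inoculum of about 10^2-10^3 CFU/well. Growth read as A595 after 20-24 h at 37°C, relative to a no-compound well. MIC reported as a range: complete inhibition at the higher concentration, viable cells at the lower. Ampicillin and tetracycline are the positive controls.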

Staphylococcus aureus = test: Antimicrobial activity against Staphylococcus aureus ATCC 13709 after 20 to 24 hrs; format: functional; procedure, shortened: as §1

Row | Compound | MIC (Escherichia coli) | MIC (Staphylococcus aureus)
1 | NCCO[C@H]1[C@H](O[C@@H]2[C@@H](O)[C@H](N)C[C@H](N)[C@H]2O[C@H]2O[C@H](CO)[C@@H](O)[C@H](O)[C@H]2N)O[C@H](CO)[C@H]1O[C@H]1O[C@@H](CN)[C@@H](O)[C@H](O)[C@H]1N | 12 µg/mL (≈ 18.2 µM) | 2 µg/mL (≈ 3.04 µM)
2 | N[C@H]1[C@@H](O[C@H]2[C@H](O[C@@H]3O[C@H](CO)[C@@H](O)[C@H]3O)[C@@H](O)[C@H](N)C[C@@H]2N)O[C@H](CO)[C@@H](O)[C@@H]1O | > 100 µg/mL | > 100 µg/mL
3 | NC[C@@H]1O[C@H](O[C@H]2[C@@H](OCCNCc3ccc(N)nc3)[C@H](O[C@@H]3[C@@H](O)[C@H](N)C[C@H](N)[C@H]3O[C@H]3O[C@H](CO)[C@@H](O)[C@H](O)[C@H]3N)O[C@@H]2CO)[C@H](N)[C@@H](O)[C@@H]1O | 3 µg/mL (≈ 3.92 µM) | 0.3 µg/mL (≈ 0.392 µM)
4 | NC[C@@H]1O[C@H](O[C@H]2[C@@H](OCCNC3CCCCC3)[C@H](O[C@@H]3[C@@H](O)[C@H](N)C[C@H](N)[C@H]3O[C@H]3O[C@H](CO)[C@@H](O)[C@H](O)[C@H]3N)O[C@@H]2CO)[C@H](N)[C@@H](O)[C@@H]1O | 3 µg/mL (≈ 4.05 µM) | 3 µg/mL (≈ 4.05 µM)
5 | NC[C@@H]1O[C@H](O[C@H]2[C@@H](O)[C@H](O[C@@H]3[C@@H](O)[C@H](N)C[C@H](N)[C@H]3O[C@H]3O[C@H](CO)[C@@H](O)[C@H](O)[C@H]3N)O[C@@H]2CO)[C@H](N)[C@@H](O)[C@@H]1O [PAROMOMYCIN] | 3 µg/mL (≈ 4.87 µM) | 1 µg/mL (≈ 1.62 µM)
6 | NC[C@@H]1O[C@H](O[C@H]2[C@@H](OCC(O)c3ccccc3)[C@H](O[C@@H]3[C@@H](O)[C@H](N)C[C@H](N)[C@H]3O[C@H]3O[C@H](CO)[C@@H](O)[C@H](O)[C@H]3N)O[C@@H]2CO)[C@H](N)[C@@H](O)[C@@H]1O (some centres not stated) | 25 µg/mL (≈ 34 µM) | 3 µg/mL (≈ 4.08 µM)
7 | NC[C@@H]1O[C@H](O[C@H]2[C@@H](OCCNC3CCCc4ccccc43)[C@H](O[C@@H]3[C@@H](O)[C@H](N)C[C@H](N)[C@H]3O[C@H]3O[C@H](CO)[C@@H](O)[C@H](O)[C@H]3N)O[C@@H]2CO)[C@H](N)[C@@H](O)[C@@H]1O (some centres not stated) | > 10 µg/mL | 1.25 µg/mL (≈ 1.58 µM)
8 | NC[C@@H]1O[C@H](O[C@H]2[C@@H](OCCNC3CCCNC3)[C@H](O[C@@H]3[C@@H](O)[C@H](N)C[C@H](N)[C@H]3O[C@H]3O[C@H](CO)[C@@H](O)[C@H](O)[C@H]3N)O[C@@H]2CO)[C@H](N)[C@@H](O)[C@@H]1O (some centres not stated) | 1.5 µg/mL (≈ 2.02 µM) | 3 µg/mL (≈ 4.04 µM)
9 | CC(C)(C)CCNCCO[C@H]1[C@H](O[C@@H]2[C@@H](O)[C@H](N)C[C@H](N)[C@H]2O[C@H]2O[C@H](CO)[C@@H](O)[C@H](O)[C@H]2N)O[C@H](CO)[C@H]1O[C@H]1O[C@@H](CN)[C@@H](O)[C@H](O)[C@H]1N | 10 µg/mL (≈ 13.5 µM) | 0.6 µg/mL (≈ 0.808 µM)
10 | NC[C@@H]1O[C@H](O[C@H]2[C@@H](OCCN(CCCc3ccccc3)CCc3ccccc3)[C@H](O[C@H]3C(O[C@H]4O[C@H](CO)[C@@H](O)[C@H](O)[C@H]4N)[C@@H](N)C[C@@H](N)[C@@H]3O)O[C@@H]2CO)[C@H](N)[C@@H](O)[C@@H]1O (some centres not stated) | 10 µg/mL (≈ 11.4 µM) | 0.6 µg/mL (≈ 0.681 µM)
11 | NC[C@@H]1O[C@H](O[C@H]2[C@@H](OCCNCc3ccnc(N)c3)[C@H](O[C@@H]3[C@@H](O)[C@H](N)C[C@H](N)[C@H]3O[C@H]3O[C@H](CO)[C@@H](O)[C@H](O)[C@H]3N)O[C@@H]2CO)[C@H](N)[C@@H](O)[C@@H]1O | 6 µg/mL (≈ 7.84 µM) | 0.6 µg/mL (≈ 0.784 µM)
12 | NC[C@@H]1O[C@H](O[C@H]2[C@@H](OCCNc3cccnc3)[C@H](O[C@@H]3[C@@H](O)[C@H](N)C[C@H](N)[C@H]3O[C@H]3O[C@H](CO)[C@@H](O)[C@H](O)[C@H]3N)O[C@@H]2CO)[C@H](N)[C@@H](O)[C@@H]1O | 12 µg/mL (≈ 16.3 µM) | < 1.5 µg/mL
13 | NC[C@@H]1O[C@H](O[C@H]2[C@@H](OCCNCCC3CC4CCC3C4)[C@H](O[C@@H]3[C@@H](O)[C@H](N)C[C@H](N)[C@H]3O[C@H]3O[C@H](CO)[C@@H](O)[C@H](O)[C@H]3N)O[C@@H]2CO)[C@H](N)[C@@H](O)[C@@H]1O (some centres not stated) | > 10 µg/mL | 5 µg/mL (≈ 6.4 µM)
14 | CCCCCCCCN(CCCCCCCC)CCO[C@H]1[C@H](O[C@H]2C(O[C@H]3O[C@H](CO)[C@@H](O)[C@H](O)[C@H]3N)[C@@H](N)C[C@@H](N)[C@@H]2O)O[C@H](CO)[C@H]1O[C@H]1O[C@@H](CN)[C@@H](O)[C@H](O)[C@H]1N (some centres not stated) | 5 µg/mL (≈ 5.66 µM) | 1.2 µg/mL (≈ 1.36 µM)
15 | NCCO[C@H]1[C@H](O[C@@H]2[C@@H](O)[C@H](N)C[C@H](N)[C@H]2O[C@H]2O[C@H](CO)[C@@H](O)[C@H](O)[C@H]2N)O[C@H](CO)[C@H]1O | 6 µg/mL (≈ 12 µM) | 12 µg/mL (≈ 24.1 µM)
16 | NCCCNCCO[C@H]1[C@H](O[C@@H]2[C@@H](O)[C@H](N)C[C@H](N)[C@H]2O[C@H]2O[C@H](CO)[C@@H](O)[C@H](O)[C@H]2N)O[C@H](CO)[C@H]1O | 6 µg/mL (≈ 10.8 µM) | 6 µg/mL (≈ 10.8 µM)
17 | NC[C@@H]1O[C@H](O[C@H]2[C@@H](OCCNCCc3cc(C(F)(F)F)cc(C(F)(F)F)c3)[C@H](O[C@@H]3[C@@H](O)[C@H](N)C[C@H](N)[C@H]3O[C@H]3O[C@H](CO)[C@@H](O)[C@H](O)[C@H]3N)O[C@@H]2CO)[C@H](N)[C@@H](O)[C@@H]1O | > 10 µg/mL | 2.5 µg/mL (≈ 2.78 µM)
18 | NC[C@@H]1O[C@H](O[C@H]2[C@@H](OCCNc3ccccn3)[C@H](O[C@@H]3[C@@H](O)[C@H](N)C[C@H](N)[C@H]3O[C@H]3O[C@H](CO)[C@@H](O)[C@H](O)[C@H]3N)O[C@@H]2CO)[C@H](N)[C@@H](O)[C@@H]1O | 12 µg/mL (≈ 16.3 µM) | 2 µg/mL (≈ 2.72 µM)
19 | NCCCNCCO[C@H]1[C@H](O[C@@H]2[C@@H](O)[C@H](N)C[C@H](N)[C@H]2O[C@H]2O[C@H](CO)[C@@H](O)[C@H](O)[C@H]2N)O[C@H](CO)[C@H]1O[C@H]1O[C@@H](CN)[C@@H](O)[C@H](O)[C@H]1N | 25 µg/mL (≈ 34.9 µM) | 3 µg/mL (≈ 4.19 µM)
20 | CN(C)CCO[C@H]1[C@H](O[C@@H]2[C@@H](O)[C@H](N)C[C@H](N)[C@H]2O[C@H]2O[C@H](CO)[C@@H](O)[C@H](O)[C@H]2N)O[C@H](CO)[C@H]1O[C@H]1O[C@@H](CN)[C@@H](O)[C@H](O)[C@H]1N | 12 µg/mL (≈ 17.5 µM) | 6 µg/mL (≈ 8.74 µM)
21 | NC[C@@H]1O[C@H](O[C@H]2[C@@H](OCCO)[C@H](O[C@@H]3[C@@H](O)[C@H](N)C[C@H](N)[C@H]3O[C@H]3O[C@H](CO)[C@@H](O)[C@H](O)[C@H]3N)O[C@@H]2CO)[C@H](N)[C@@H](O)[C@@H]1O | 12 µg/mL (≈ 18.2 µM) | 12 µg/mL (≈ 18.2 µM)

Second part, the molecule after the results:

Row | MIC (Escherichia coli) | MIC (Staphylococcus aureus) | Compound
22 | > 50 µg/mL | 6 µg/mL (≈ 8.34 µM) | NC[C@@H]1O[C@H](O[C@H]2[C@@H](OCCc3ccccc3)[C@H](O[C@@H]3[C@@H](O)[C@H](N)C[C@H](N)[C@H]3O[C@H]3O[C@H](CO)[C@@H](O)[C@H](O)[C@H]3N)O[C@@H]2CO)[C@H](N)[C@@H](O)[C@@H]1O
23 | 5 µg/mL (≈ 6.02 µM) | 0.6 µg/mL (≈ 0.722 µM) | NC[C@@H]1O[C@H](O[C@H]2[C@@H](OCCNCCc3ccc(C(F)(F)F)cc3)[C@H](O[C@@H]3[C@@H](O)[C@H](N)C[C@H](N)[C@H]3O[C@H]3O[C@H](CO)[C@@H](O)[C@H](O)[C@H]3N)O[C@@H]2CO)[C@H](N)[C@@H](O)[C@@H]1O
24 | 10 µg/mL (≈ 13.1 µM) | 3 µg/mL (≈ 3.94 µM) | NC[C@@H]1O[C@H](O[C@H]2[C@@H](OCCCCCc3ccccc3)[C@H](O[C@@H]3[C@@H](O)[C@H](N)C[C@H](N)[C@H]3O[C@H]3O[C@H](CO)[C@@H](O)[C@H](O)[C@H]3N)O[C@@H]2CO)[C@H](N)[C@@H](O)[C@@H]1O
25 | 12 µg/mL (≈ 15.3 µM) | 1 µg/mL (≈ 1.27 µM) | NC[C@@H]1O[C@H](O[C@H]2[C@@H](OCCNc3cnc4ccccc4c3)[C@H](O[C@@H]3[C@@H](O)[C@H](N)C[C@H](N)[C@H]3O[C@H]3O[C@H](CO)[C@@H](O)[C@H](O)[C@H]3N)O[C@@H]2CO)[C@H](N)[C@@H](O)[C@@H]1O
26 | 3 µg/mL (≈ 3.86 µM) | 0.6 µg/mL (≈ 0.772 µM) | NC[C@@H]1O[C@H](O[C@H]2[C@@H](OCCNCCCc3ccccc3)[C@H](O[C@@H]3[C@@H](O)[C@H](N)C[C@H](N)[C@H]3O[C@H]3O[C@H](CO)[C@@H](O)[C@H](O)[C@H]3N)O[C@@H]2CO)[C@H](N)[C@@H](O)[C@@H]1O
27 | 12 µg/mL (≈ 15.7 µM) | < 1.5 µg/mL | NC[C@@H]1O[C@H](O[C@H]2[C@@H](OCCNCCc3cccnc3)[C@H](O[C@@H]3[C@@H](O)[C@H](N)C[C@H](N)[C@H]3O[C@H]3O[C@H](CO)[C@@H](O)[C@H](O)[C@H]3N)O[C@@H]2CO)[C@H](N)[C@@H](O)[C@@H]1O
28 | 10 µg/mL (≈ 12.2 µM) | 5 µg/mL (≈ 6.08 µM) | COc1cc(CCNCCO[C@H]2[C@H](O[C@@H]3[C@@H](O)[C@H](N)C[C@H](N)[C@H]3O[C@H]3O[C@H](CO)[C@@H](O)[C@H](O)[C@H]3N)O[C@H](CO)[C@H]2O[C@H]2O[C@@H](CN)[C@@H](O)[C@H](O)[C@H]2N)cc(OC)c1
29 | 10 µg/mL (≈ 12.3 µM) | 1 µg/mL (≈ 1.23 µM) | NC[C@@H]1O[C@H](O[C@H]2[C@@H](OCCNCCc3ccc4ccccc4c3)[C@H](O[C@@H]3[C@@H](O)[C@H](N)C[C@H](N)[C@H]3O[C@H]3O[C@H](CO)[C@@H](O)[C@H](O)[C@H]3N)O[C@@H]2CO)[C@H](N)[C@@H](O)[C@@H]1O
30 | 3 µg/mL (≈ 4.01 µM) | 3 µg/mL (≈ 4.01 µM) | NC[C@@H]1O[C@H](O[C@H]2[C@@H](OCCNCc3ccccc3)[C@H](O[C@@H]3[C@@H](O)[C@H](N)C[C@H](N)[C@H]3O[C@H]3O[C@H](CO)[C@@H](O)[C@H](O)[C@H]3N)O[C@@H]2CO)[C@H](N)[C@@H](O)[C@@H]1O
31 | > 40 µg/mL | 10 µg/mL (≈ 11.3 µM) | NC[C@@H]1O[C@H](O[C@H]2[C@@H](OCCNCCN3C(=O)c4cccc5cccc(c45)C3=O)[C@H](O[C@@H]3[C@@H](O)[C@H](N)C[C@H](N)[C@H]3O[C@H]3O[C@H](CO)[C@@H](O)[C@H](O)[C@H]3N)O[C@@H]2CO)[C@H](N)[C@@H](O)[C@@H]1O
